According to ChEMBL document CHEMBL1129480, “Design and synthesis of 1-aminocycloalkane-1-carboxylic acid-substituted deltorphin analogues: unique delta and mu opioid activity in modified peptides” (J Med Chem, 1996):
Square brackets hold non-standard residues; d marks the D form. Peptide text beside a SMILES is read from it. Ac6c = NC1(C(=O)O)CCCCC1; Ac5c = NC1(C(=O)O)CCCC1; Ac3c = NC1(C(=O)O)CC1

Experiments:
[1] = target: Delta-type opioid receptor (Rattus norvegicus, UniProt P33533); test: Displacement of [3H]DPDPE (0.63 nM) from Opioid receptor delta 1
Sequence of Delta-type opioid receptor (Rattus norvegicus, UniProt P33533) (P33533 whole entry): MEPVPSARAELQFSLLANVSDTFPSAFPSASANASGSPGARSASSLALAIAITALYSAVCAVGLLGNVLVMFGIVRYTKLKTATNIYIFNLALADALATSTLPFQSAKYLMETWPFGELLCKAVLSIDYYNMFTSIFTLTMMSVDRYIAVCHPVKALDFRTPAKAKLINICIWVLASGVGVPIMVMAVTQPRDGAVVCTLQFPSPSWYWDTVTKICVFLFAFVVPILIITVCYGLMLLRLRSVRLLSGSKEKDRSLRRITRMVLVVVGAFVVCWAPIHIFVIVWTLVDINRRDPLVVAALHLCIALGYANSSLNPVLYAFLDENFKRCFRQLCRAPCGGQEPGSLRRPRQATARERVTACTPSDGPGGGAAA
Method in brief: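 Rat brain synaptosomal membranes, preincubated, incubated with [3H]DPDPE in 50 mM HEPES pH 7.5, 5 mM MgCl2, glycerol, protease inhibitors, 120 min at 22-23 °C. Nonspecific baseline from 2 µM unlabeled peptide. Filtered, washed with ice-cold buffer plus 0.01% BSA or lactalbumin. Duplicates, 6-14 concentrations over 1000-fold, or triplicates with 25-35 concentrations for one/two-site fits. Ki via Cheng-Prusoff.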

[2] = target: Mu-type opioid receptor (Rattus norvegicus, UniProt P33535); test: Displacement of [3H]DAGO (1.28 nM) from Opioid receptor mu 1
Sequence of Mu-type opioid receptor (Rattus norvegicus, UniProt P33535) (P33535 whole entry): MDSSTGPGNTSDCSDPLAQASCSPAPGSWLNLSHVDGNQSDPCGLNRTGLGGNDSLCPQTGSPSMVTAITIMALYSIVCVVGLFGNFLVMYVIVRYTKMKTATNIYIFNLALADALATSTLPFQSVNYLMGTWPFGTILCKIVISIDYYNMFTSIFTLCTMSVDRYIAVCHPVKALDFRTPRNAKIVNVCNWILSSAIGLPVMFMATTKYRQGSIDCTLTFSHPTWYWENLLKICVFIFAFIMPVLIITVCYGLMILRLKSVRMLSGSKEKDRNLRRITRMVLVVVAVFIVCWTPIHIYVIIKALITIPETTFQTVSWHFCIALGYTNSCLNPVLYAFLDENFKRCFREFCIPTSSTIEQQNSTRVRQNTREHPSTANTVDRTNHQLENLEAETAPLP
Method in brief: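 Rat brain synaptosomal membranes, preincubated, in 50 mM HEPES pH 7.5, 5 mM MgCl2, glycerol, protease inhibitors with [3H]DAGO for 120 min at 22-23 °C. Baseline set with 2 µM unlabeled peptide. Filtration, washes with ice-cold buffer containing 0.01% BSA or lactalbumin. Duplicates over 6-14 concentrations spanning 1000-fold, or triplicates with 25-35 concentrations fitted to one- or two-site models. Ki from IC50 by Cheng-Prusoff.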

[3] = target: Mu-type opioid receptor (Cavia porcellus, UniProt P97266); test: Compound was evaluated for its inhibitory activity towards Opioid receptor mu 1 of guinea pig ileum (GPI); type: tissue-based
Sequence of Mu-type opioid receptor (Cavia porcellus, UniProt P97266) (P97266 whole entry): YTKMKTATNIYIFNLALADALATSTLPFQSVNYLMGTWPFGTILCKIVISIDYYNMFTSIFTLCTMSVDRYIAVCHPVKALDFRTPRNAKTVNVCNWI
Method in brief: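 Guinea pig ileum segment (2-3 cm) in 20 mL organ bath with 70 µM hexamethonium bromide and 0.125 µM mepyramine maleate, 95% O2/5% CO2, 36 °C. Transmural stimulation, 0.5 ms square pulses at 0.1 Hz, 1.5× maximal-twitch voltage (~30 V). Dose-response curves against reference agonists (dermorphin or morphine). IC50 as mean ± SE of four independent experiments.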

[4] = target: Delta-type opioid receptor (Mus musculus, UniProt P32300); test: Inhibitory activity against Opioid receptor delta 1 of mouse vas deferens (MVD); type: tissue-based
Sequence of Delta-type opioid receptor (Mus musculus, UniProt P32300) (P32300 whole entry): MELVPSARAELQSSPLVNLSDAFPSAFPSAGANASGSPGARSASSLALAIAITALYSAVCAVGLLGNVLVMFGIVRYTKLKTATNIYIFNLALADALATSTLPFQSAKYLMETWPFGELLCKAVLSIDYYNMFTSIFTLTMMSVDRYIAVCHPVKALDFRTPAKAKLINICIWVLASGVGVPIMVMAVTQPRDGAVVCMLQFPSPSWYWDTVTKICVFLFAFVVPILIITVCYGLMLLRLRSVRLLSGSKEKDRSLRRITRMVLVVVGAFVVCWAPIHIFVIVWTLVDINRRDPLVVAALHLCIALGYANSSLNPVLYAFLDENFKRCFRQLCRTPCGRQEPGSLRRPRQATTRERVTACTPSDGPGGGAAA

| SMILES | Ki [1] [nM] | Ki [2] [nM] | IC50 [3] [nM] | IC50 [4] [nM] |
| --- | --- | --- | --- | --- |
| CC(C)[C@H](NC(=O)[C@H](CC(=O)O)NC(=O)[C@H](Cc1ccccc1)NC(=O)C1(NC(=O)[C@@H](N)Cc2ccc(O)cc2)CCCCC1)C(=O)N[C@H](C(=O)NCC(N)=O)C(C)C (H-Y[Ac6c]FDVVG-NH2) | 2.48 | 3110 |  |  |
| CC(C)[C@H](NC(=O)[C@H](CC(=O)O)NC(=O)C1(NC(=O)[C@@H](N)Cc2ccc(O)cc2)CCCCC1)C(=O)N[C@H](C(=O)NCC(N)=O)C(C)C (H-Y[Ac6c]DVVG-NH2) | 5260 | 441000 |  |  |
| CC(C)[C@H](NC(=O)[C@H](CC(=O)O)NC(=O)[C@H](Cc1ccccc1)NC(=O)[C@@H](C)NC(=O)[C@@H](N)Cc1ccc(O)cc1)C(=O)N[C@H](C(=O)NCC(N)=O)C(C)C [DELTORPHIN C] | 0.15 | 147 | 337 |  |
| CC(C)[C@H](NC(=O)[C@H](CC(=O)O)NC(=O)C1(NC(=O)[C@H](C)NC(=O)[C@@H](N)Cc2ccc(O)cc2)CCCCC1)C(=O)N[C@H](C(=O)NCC(N)=O)C(C)C (H-YA[Ac6c]DVVG-NH2) | 3.28 | 5460 | > 10000 | 540 |
| CC(C)[C@H](NC(=O)[C@@H](NC(=O)C1(NC(=O)[C@H](Cc2ccccc2)NC(=O)[C@H](C)NC(=O)[C@@H](N)Cc2ccc(O)cc2)CCCCC1)C(C)C)C(=O)NCC(N)=O (H-YAF[Ac6c]VVG-NH2) | 0.045 | 2.45 | 558 | 0.52 |
| CC(C)[C@H](NC(=O)[C@H](CC(=O)O)NC(=O)C1(NC(=O)[C@H](C)NC(=O)[C@@H](N)Cc2ccc(O)cc2)CC1)C(=O)N[C@H](C(=O)NCC(N)=O)C(C)C (H-YA[Ac3c]DVVG-NH2) | 19 | 10200 | > 10000 | 458 |
| CC(C)[C@H](NC(=O)[C@H](CC(=O)O)NC(=O)C1(NC(=O)[C@H](C)NC(=O)[C@@H](N)Cc2ccc(O)cc2)CCCC1)C(=O)N[C@H](C(=O)NCC(N)=O)C(C)C (H-YA[Ac5c]DVVG-NH2) | 15.4 | 6820 | > 10000 | 1640 |
| CC(C)[C@H](NC(=O)[C@@H](NC(=O)C1(NC(=O)[C@H](Cc2ccccc2)NC(=O)[C@H](C)NC(=O)[C@@H](N)Cc2ccc(O)cc2)CCCC1)C(C)C)C(=O)NCC(N)=O (H-YAF[Ac5c]VVG-NH2) | 0.054 | 0.58 | 140 | 0.19 |
| CC(C)[C@H](NC(=O)[C@@H](NC(=O)C1(NC(=O)[C@H](Cc2ccccc2)NC(=O)[C@H](C)NC(=O)[C@@H](N)Cc2ccc(O)cc2)CC1)C(C)C)C(=O)NCC(N)=O (H-YAF[Ac3c]VVG-NH2) | 0.054 | 0.27 | 15 | 0.43 |
| CC(C)[C@H](NC(=O)[C@H](CC(=O)O)NC(=O)C1(NC(=O)C2(NC(=O)[C@@H](N)Cc3ccc(O)cc3)CCCCC2)CCCCC1)C(=O)N[C@H](C(=O)NCC(N)=O)C(C)C (H-Y[Ac6c][Ac6c]DVVG-NH2) | 87.8 | 14800 |  |  |
